Only some compounds are listed: those with a hit (about 1.8% of all), similar ones and a draw of the others.
Wee1 degr inh: blocks degradation of human Wee1 kinase | HeLa Luc-Wee1K328M stability, luciferase luminescence; 100% = proteasome inhibitor MG132 effect | reporter increase, % at 5 µM | 1.2% of 220,000 active | AID 1321;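 active means activation above the mean of all tested compounds plus 3 SD, set per screening run, cut at about 8.8% in these data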;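 further: cells exposed to compound for 20 h before luminescence read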
Target sequence (P30291 whole entry K328M): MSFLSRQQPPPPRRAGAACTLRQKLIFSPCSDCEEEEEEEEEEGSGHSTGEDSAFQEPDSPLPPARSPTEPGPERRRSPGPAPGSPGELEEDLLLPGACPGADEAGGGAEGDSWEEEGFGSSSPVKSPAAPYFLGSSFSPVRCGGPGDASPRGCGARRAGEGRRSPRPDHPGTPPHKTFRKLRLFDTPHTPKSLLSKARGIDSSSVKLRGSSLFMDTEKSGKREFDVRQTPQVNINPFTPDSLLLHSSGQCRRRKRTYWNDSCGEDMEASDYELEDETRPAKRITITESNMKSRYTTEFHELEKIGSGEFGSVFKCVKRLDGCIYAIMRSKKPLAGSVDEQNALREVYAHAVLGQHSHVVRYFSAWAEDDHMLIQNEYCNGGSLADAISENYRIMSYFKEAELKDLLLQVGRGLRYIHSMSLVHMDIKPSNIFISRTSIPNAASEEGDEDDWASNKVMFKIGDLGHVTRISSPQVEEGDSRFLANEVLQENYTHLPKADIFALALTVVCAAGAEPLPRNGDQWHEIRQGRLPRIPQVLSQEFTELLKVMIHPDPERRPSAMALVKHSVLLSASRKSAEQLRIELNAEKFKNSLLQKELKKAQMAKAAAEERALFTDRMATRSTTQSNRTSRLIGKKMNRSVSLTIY
FXIIa inh 1536: blocks human coagulation factor XIIa protease activity; P00748; purified FXIIa, Boc-QGR-AMC fluorogenic substrate, 2 h; inhibition, % at 5 µM; 0.3% of 220,000 active; AID 800; in the data active means inhibition above about 40%
Platelet DG rel: modulates dense granule release in human platelets | human platelet-rich plasma, SFLLRN dense granule ATP release, luminescence | inhibition, %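 (compounds screened at 7.5 µM in platelet-rich plasma)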 | 0.22% of 300,000 active;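 active means mean replicate score, as percent of positive control, at or above 50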
thrombin 1536: inhibitors of human thrombin | P00734 | alpha-thrombin, Boc-VPR-AMC fluorogenic substrate cleavage | inhibition, % at 5 µM | 0.26% of 220,000 active | AID 1046;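 active means inhibition at or above 40%; inactive means inhibition below 40%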
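Test system: human alpha-thrombin protein / Dosing: one concentration per compound, 5 µM, with 0.2% DMSO / Medium: pH 7.5 Tris-saline with Tween 20 / Benchmarks: no-compound enzyme wells and no-enzyme blanks / Read-out basis: percent inhibition of thrombin substrate cleavage / Timing: reaction at room temperature / Measured by: fluorescence, ex 355 nm, em 460 nm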
hK5 inh: inhibitors of human kallikrein 5 | recombinant hK5, fluorogenic AMC substrate cleavage | inhibition, % at 5 µM | 0.59% of 210,000 active | AID 873;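 active means inhibition of 40% or more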
FXIa inh: blocks human coagulation factor XIa protease activity; inhibition, % at 5 µM; P03951; purified FXIa, Boc-Glu-Ala-Arg-AMC fluorogenic substrate; 0.14% of 220,000 active;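 active means inhibition of at least 40%; inactive means inhibition below 40%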;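 further: fluorescence of freed AMC excited at 355 nm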
Hits are given with their value; i = inactive; nt = not tested or not shown.

SMILES | Wee1 degr inh | FXIIa inh 1536 | Platelet DG rel | thrombin 1536 | hK5 inh | FXIa inh
Oc1ccc2ccccc2c1C=NC12CN3CCN(CN(C3)C1)C2 | i | i | i | i | 44.4 | i
CCCC1=NCCn2cccc21 | i | i | i | i | i | i
Brc1ccc(-c2cn3ccccc3n2)cc1 | 9.1 | i | i | i | i | i
Cn1c(=O)c2cc(NC(=O)c3ccccc3Cl)c(=O)oc2n(C)c1=O | i | i | i | 80 | i | i
CCOc1ccccc1NC(=O)CSc1nc2ccccc2c(=O)n1CC1CCCO1 (stereo not drawn) | nt | nt | i | nt | nt | nt
O=c1nccc(N/N=C/c2ccccc2O)[nH]1 | nt | nt | 63 | nt | nt | nt
O=Cc1cn(-c2ccccc2)nc1-c1ccc2c(c1)OCCO2 | 9.2 | i | nt | i | i | i
N#Cc1ccc(C(=O)Nc2nnc(-c3ccccn3)o2)cc1 | 9.4 | i | i | i | i | i
CCOC(=O)CSc1nc(-c2ccccc2)cc(C(F)(F)F)n1 | i | i | i | i | i | i
O=C(CSc1nc2ccccc2c(=O)[nH]1)Nc1ccc(N2CCOCC2)c(Cl)c1 | nt | nt | i | nt | nt | nt
Cc1cc(C(=O)CSc2ccccc2)cc(C)c1O | nt | nt | i | nt | nt | nt
CCc1nnc(NC(=O)CCC(=O)N2CCN(CCOc3ccc(C)cc3)CC2)s1 | i | 42.1 | i | i | i | i
COc1ccc(S(=O)(=O)NCCOc2cccc3cccnc23)cc1OC | i | i | i | i | i | 42.1
CCOC(=O)c1c(SCC(=O)Nc2nccs2)nc(C)c(C)c1C | nt | nt | i | nt | nt | nt
CC1=C(C(=O)OCCOc2ccccc2)C(c2ccsc2)NC(=O)N1C (stereo not drawn) | i | i | i | i | i | 54
COc1cc([N+](=O)[O-])ccc1NC(=O)NCc1ccco1 | i | i | i | i | nt | i
O=C(Cn1nc(-c2ccc(Cl)cc2)ccc1=O)NCC1CCCO1 (stereo not drawn) | i | i | i | i | 51.0 | i
c1ccc(C(c2ccccn2)c2ccccn2)cc1 | i | i | i | i | i | i
CCOc1ccc(-c2ccc(SCC)nn2)cc1 | 9.0 | i | nt | i | i | i
Cc1ccccc1NS(=O)(=O)c1ccc(N2CCCC2=O)cc1 | 10 | i | i | i | i | i
Nc1ccccc1SCC(=O)Nc1ccc2c(c1)OCCO2 | nt | nt | i | nt | nt | nt
Cn1nc(-c2ccccn2)nc2c(=O)n(C)c(=O)nc1-2 | i | i | 147.9 | i | i | i
COc1ccc(-c2cn3cccnc3n2)cc1NC(=O)c1cc(OC)c(OC)c(OC)c1 | 9.7 | i | i | i | i | i
COC(=O)c1cnc(N2CCOCC2)nc1C(F)(F)F | 10 | i | i | i | i | i
CC(C)(C)c1ccc(N2C(=O)CSC2c2cccnc2)cc1 (stereo not drawn) | i | i | i | i | i | i
SMILES | Wee1 degr inh | FXIIa inh 1536 | Platelet DG rel | thrombin 1536 | hK5 inh | FXIa inh
COc1ccccc1C1CCN(c2cc(O)ccc2[N+](=O)[O-])CC1 | i | i | i | i | i | i
COc1cc2c3c(c1OC)C1(C=CC(=NO)C=C1)CC3N(C(C)=O)CC2 (stereo not drawn) | 10 | i | i | i | i | i
COc1ccccc1Cc1nc(-c2cccnc2)no1 | i | i | i | i | i | i
CCCCNC(=O)CN(c1cc(C(F)(F)F)ccc1Cl)S(C)(=O)=O | i | i | i | i | i | i
Cc1noc(C)c1COc1ccc(C(=O)Nc2ccccn2)cc1 | nt | nt | i | nt | nt | nt
COc1ccc(CN(C)Cc2c(O)ccc3ccccc23)cc1 | nt | nt | i | nt | nt | nt
Cc1ccnc(N2C(=O)c3ccccc3C2O)c1 (stereo not drawn) | i | i | 69.5 | i | i | i
Cc1cc(-c2ccco2)n(CC(=O)O)n1 | i | i | i | i | 115 | i
COC(=O)/C=c1/sc2n(c1=O)CCN=2 | 9.2 | i | i | i | i | i
C=CCN1C(=O)/C(=C\c2ccco2)C(C(=O)OC)=C1C | i | i | i | i | i | i
Clc1ccc(-c2cc(-c3nnc4n3CCCCC4)c3ccccc3n2)cc1 | i | i | i | i | i | i
COc1cccc(CN2CC(C(=O)N(C)C3CCOCC3)CCC2=O)c1 (stereo not drawn) | nt | nt | i | nt | nt | nt
COC(=O)c1nc(-c2ccccc2)n[nH]1 | i | i | i | i | i | i
O=C(Nc1ccc(C(=O)O)cc1)/C(=C\c1ccccc1)NC(=O)c1ccccc1 | nt | nt | i | nt | nt | nt
CCOc1ccc(NC(=O)Nc2ccc3nccnc3c2)cc1 | 9.4 | i | i | i | i | i
CCOc1ccc(N(Cc2ccccc2F)C2=NC3CS(=O)(=O)CC3S2)cc1 (stereo not drawn) | i | i | i | i | 44.7 | i
CCCC(=O)N1CCN(c2ccc(NC(=O)C(C)(C)C)cc2Cl)CC1 | i | i | i | i | i | i
O=C(N/N=C/c1cccc2nccnc12)c1ccccc1O | i | i | i | i | i | i
C=CCNC(=O)/C(C#N)=C\c1cc(Cl)c(O)c(OCC)c1 | i | i | i | 48.1 | 52.2 | i
CC(=O)Nc1ccc(NC(=O)c2nc(S(=O)(=O)Cc3ccccc3)ncc2Cl)cc1 | nt | nt | i | nt | nt | nt
CCN(CC)CCNC(=O)c1ccc(NC(=O)c2cccc(S(=O)(=O)Nc3ccc(C)cc3)c2)cc1 | i | i | i | i | i | 101
Cc1ccccc1OCCCc1c(C)n[nH]c1C | i | i | i | i | i | i
CCNc1nc(NCC)nc(OCCNS(=O)(=O)c2cc(C)ccc2C)n1 | i | i | i | i | 53 | i
O=C(NCCCN1CCOCC1)c1cc2ccccc2oc1=O | i | i | i | i | i | i
CC(=O)N1CCN(C2=NC(=O)C(=C3CCCCC3)S2)CC1 | i | i | i | i | i | i
SMILES | Wee1 degr inh | FXIIa inh 1536 | Platelet DG rel | thrombin 1536 | hK5 inh | FXIa inh
CC1=NNC(=O)c2ccccc2O1 | i | i | i | i | i | i
CCC(C)[C@H](NC(=O)OC(C)(C)C)C(=O)N/N=C/c1cccc2nccnc12 (stereo partly drawn) | i | i | i | i | i | i
Cc1ccc(S(=O)(=O)Nc2ccc(O)c(Sc3ncn[nH]3)c2)cc1 | i | i | i | nt | i | i
CCOC(=O)CCNC(=O)N1CCCC(CNS(=O)(=O)c2cccs2)C1 (stereo not drawn) | i | i | i | 41.0 | i | i
COC(=O)CSc1nc2cc(OC)ccc2n1C | i | i | i | i | i | i
C(=N\Nc1nc2ccccc2[nH]1)/c1ccccc1 | i | i | i | i | i | i
COc1cc2c(cc1OC)-c1cc(Nc3ccccc3Br)nc(=O)n1CC2 | nt | nt | 93.6 | nt | nt | nt
Cc1ccc(Nc2nc(N)c3ccccc3n2)cc1Cl | nt | nt | 52.1 | nt | nt | nt
CN(C)c1ccc(C(=S)N2CCCCCC2)cc1 | i | i | i | i | i | i
